system: not listed separately; assay: Tmax in dog at 5 mg/kg, po; assay type: ADME, organism-based, Canis lupus familiaris; parameters: dose 5 mg/kg, route oral; conditions: in vivo

Row | Tmax | SMILES
1 | 1 h | Fc1cccc(Cl)c1Oc1cccc(F)c1O[C@@H]1CCNC1
2 | 1 h | Fc1cccc(Cl)c1Oc1cccc(F)c1OC1CNC1
3 | 1 h | Cc1cccc(F)c1Oc1cccc(F)c1OC1CNC1

system: Rattus norvegicus; assay: In vivo 5HT1A receptor occupancy in sc dosed rat brain; assay type: functional; conditions: not given
How it was run: (§1)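 Ex vivo NET and 5-HT1A occupancy in rat brain from a subcutaneous dose–response, read 1 h post-dose. ID50 derived from the dose–response. For 5-HT1A, the dose giving 10% receptor occupancy was also determined.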

Row | SMILES | ID10
4 | Fc1cccc(Cl)c1Oc1cccc(F)c1OC1CNC1 | < 1 mg/kg

molecular target: Sodium-dependent dopamine transporter (Homo sapiens, UniProt Q01959); assay: Displacement of [3H]WIN-35,428 from human DAT by scintillation proximity assay; conditions: not given
Sequence (Q01959 whole entry): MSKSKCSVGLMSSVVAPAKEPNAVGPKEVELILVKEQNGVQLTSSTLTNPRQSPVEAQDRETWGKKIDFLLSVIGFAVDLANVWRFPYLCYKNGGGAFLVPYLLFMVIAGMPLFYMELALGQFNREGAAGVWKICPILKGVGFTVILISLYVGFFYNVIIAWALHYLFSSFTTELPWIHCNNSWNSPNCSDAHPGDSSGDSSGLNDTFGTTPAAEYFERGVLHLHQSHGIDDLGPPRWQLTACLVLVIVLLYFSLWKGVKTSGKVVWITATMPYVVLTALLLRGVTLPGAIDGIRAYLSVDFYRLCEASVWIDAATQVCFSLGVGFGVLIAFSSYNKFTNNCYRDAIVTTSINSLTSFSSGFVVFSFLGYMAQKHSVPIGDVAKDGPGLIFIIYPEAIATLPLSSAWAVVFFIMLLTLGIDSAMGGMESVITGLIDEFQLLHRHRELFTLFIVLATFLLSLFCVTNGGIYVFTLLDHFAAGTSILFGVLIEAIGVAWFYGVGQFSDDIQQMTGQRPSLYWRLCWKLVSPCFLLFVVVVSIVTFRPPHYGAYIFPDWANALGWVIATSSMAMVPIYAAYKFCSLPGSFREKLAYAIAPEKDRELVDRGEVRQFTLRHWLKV
How it was run: (§2)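 Human transporter binding by scintillation proximity assay: inhibition of [³H]nisoxetine (NET), [³H]WIN 35,428 (DAT) or [³H]citalopram (SERT) binding measured. Ki values are the mean of at least two experiments, each run in duplicate.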

Row | SMILES | Ki
5 | Fc1cccc(Oc2cccc(Cl)c2Cl)c1OC1CNC1 | 312 nM
6 | Fc1ccccc1Oc1ccccc1OC1CCNCC1 | 4510 nM
7 | Cc1cccc(Cl)c1Oc1cccc(F)c1OC1CNC1 | > 6410 nM
8 | Fc1cccc(Oc2c(Cl)cccc2Cl)c1OC1CNC1 | > 5940 nM
9 | Fc1cccc(Oc2ccccc2Cl)c1OC1CNC1 | 4700 nM
10 | Cc1cccc(F)c1Oc1cccc(F)c1OC1CNC1 | > 6460 nM

Second part, the compound after the results:

Row | Ki | SMILES
11 | > 5870 nM | Fc1cccc(Cl)c1Oc1cccc(F)c1O[C@@H]1CCNC1
12 | > 6460 nM | Fc1cccc(Cl)c1Oc1cccc(F)c1OC1CCNC1 (centres undefined)
13 | > 6460 nM | Cc1cccc(F)c1Oc1cccc(F)c1OC1CCNCC1
14 | > 6460 nM | Fc1cccc(Cl)c1Oc1cccc(F)c1OC1CNC1
15 | > 6460 nM | Cc1cccc(F)c1Oc1cccc(F)c1OC1CCNC1 (centres undefined)
16 | > 6370 nM | Fc1cccc(Cl)c1Oc1cccc(F)c1OC1CCNCC1

system: not listed separately; assay: Drug level in rat brain at 10 mg/kg, sc after 1 hr; assay type: ADME, organism-based; parameters: dose 10 mg/kg, route subcutaneous; conditions: read-out: Drug uptake
How it was run: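 Rats dosed subcutaneously at 10 mg/kg; total brain drug concentration measured 1 h post-dose. Reported as mean with SEM, n = 4.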

Row | concentration at 1 h | SMILES
17 | 5620 ng/mL | Fc1cccc(Cl)c1Oc1cccc(F)c1OC1CCNC1 (centres undefined)
18 | 5900 ng/mL | Fc1cccc(Cl)c1Oc1cccc(F)c1OC1CNC1
19 | 5690 ng/mL | Cc1cccc(F)c1Oc1cccc(F)c1OC1CNC1

system: Rattus norvegicus; assay: In vivo NET occupancy in rat brain at 10 mg/kg, sc after 1 hr; assay type: functional; conditions: route subcutaneous
How it was run: (§3)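 Ex vivo receptor occupancy of NET and 5-HT1A in rat brain, collected 1 h after 10 mg/kg subcutaneous dosing.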

Row | SMILES | Activity
20 | Fc1cccc(Cl)c1Oc1cccc(F)c1OC1CCNC1 (centres undefined) | 54%
21 | Fc1cccc(Cl)c1Oc1cccc(F)c1OC1CNC1 | 87%
22 | Cc1cccc(F)c1Oc1cccc(F)c1OC1CNC1 | 84%

molecular target: T1, Sodium-dependent noradrenaline transporter (Homo sapiens, UniProt P23975); assay: […] at human cloned NET expressed in HEK293 cells by FLIPR assay; assay type: functional, cell-based; conditions: not given
T1 sequence (P23975 whole entry): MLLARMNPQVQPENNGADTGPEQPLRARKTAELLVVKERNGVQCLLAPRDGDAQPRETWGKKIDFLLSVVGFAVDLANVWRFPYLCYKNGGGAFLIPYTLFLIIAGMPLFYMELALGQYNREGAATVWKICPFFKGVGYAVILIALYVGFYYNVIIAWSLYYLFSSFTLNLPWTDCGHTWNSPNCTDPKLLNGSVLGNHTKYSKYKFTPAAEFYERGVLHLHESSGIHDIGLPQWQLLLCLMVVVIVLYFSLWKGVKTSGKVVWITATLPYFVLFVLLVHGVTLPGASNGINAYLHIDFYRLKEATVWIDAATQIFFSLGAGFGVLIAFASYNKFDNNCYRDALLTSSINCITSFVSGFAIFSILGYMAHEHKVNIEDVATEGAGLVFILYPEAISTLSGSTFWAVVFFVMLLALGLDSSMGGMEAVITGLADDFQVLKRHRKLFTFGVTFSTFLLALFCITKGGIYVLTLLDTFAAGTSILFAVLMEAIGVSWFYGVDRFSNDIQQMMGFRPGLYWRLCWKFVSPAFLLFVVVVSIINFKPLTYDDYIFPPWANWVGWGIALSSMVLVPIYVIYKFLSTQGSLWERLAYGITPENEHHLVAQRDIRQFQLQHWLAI

Row | EC50 | SMILES
23 | 97 nM | Fc1cccc(Cl)c1Oc1cccc(F)c1OC1CCNC1 (centres undefined)
24 | 28 nM | Fc1cccc(Cl)c1Oc1cccc(F)c1OC1CNC1
25 | 239 nM | Cc1cccc(F)c1Oc1cccc(F)c1OC1CNC1

molecular target: T1, Sodium-dependent noradrenaline transporter; assay: Displacement of [3H]nisoxetine from human NET by scintillation proximity assay; conditions: not given; how it was run: as §2

Row | SMILES | Ki
26 | Fc1cccc(Oc2cccc(Cl)c2Cl)c1OC1CNC1 | 374 nM
27 | Fc1ccccc1Oc1ccccc1OC1CCNCC1 | 1000 nM
28 | Cc1cccc(Cl)c1Oc1cccc(F)c1OC1CNC1 | 433 nM
29 | Fc1cccc(Oc2c(Cl)cccc2Cl)c1OC1CNC1 | 164 nM
30 | Fc1cccc(Oc2ccccc2Cl)c1OC1CNC1 | 198 nM
31 | Cc1cccc(F)c1Oc1cccc(F)c1OC1CNC1 | 116 nM

Further lines, results first:

Row | Ki | SMILES
32 | 110 nM | Fc1cccc(Cl)c1Oc1cccc(F)c1O[C@@H]1CCNC1
33 | 226 nM | Fc1cccc(Cl)c1Oc1cccc(F)c1OC1CCNC1 (centres undefined)
34 | 323 nM | Cc1cccc(F)c1Oc1cccc(F)c1OC1CCNCC1
35 | 138 nM | Fc1cccc(Cl)c1Oc1cccc(F)c1OC1CNC1
36 | 328 nM | Cc1cccc(F)c1Oc1cccc(F)c1OC1CCNC1 (centres undefined)
37 | 218 nM | Fc1cccc(Cl)c1Oc1cccc(F)c1OC1CCNCC1

system: Rattus norvegicus; assay: In vivo 5HT1A receptor occupancy in rat brain at 10 mg/kg, sc after 1 hr; assay type: functional; conditions: route subcutaneous; how it was run: as §3

Row | SMILES | Activity
38 | Fc1cccc(Cl)c1Oc1cccc(F)c1OC1CCNC1 (centres undefined) | 73%
39 | Fc1cccc(Cl)c1Oc1cccc(F)c1OC1CNC1 | 81%
40 | Cc1cccc(F)c1Oc1cccc(F)c1OC1CNC1 | 76%

molecular target: T2, 5-hydroxytryptamine receptor 1A (Homo sapiens, UniProt P08908); assay: Displacement of [3H]8-OH-DPAT from human cloned 5HT1A receptor by liquid scintillation spectrophotometry; conditions: not given
T2 sequence (P08908 whole entry): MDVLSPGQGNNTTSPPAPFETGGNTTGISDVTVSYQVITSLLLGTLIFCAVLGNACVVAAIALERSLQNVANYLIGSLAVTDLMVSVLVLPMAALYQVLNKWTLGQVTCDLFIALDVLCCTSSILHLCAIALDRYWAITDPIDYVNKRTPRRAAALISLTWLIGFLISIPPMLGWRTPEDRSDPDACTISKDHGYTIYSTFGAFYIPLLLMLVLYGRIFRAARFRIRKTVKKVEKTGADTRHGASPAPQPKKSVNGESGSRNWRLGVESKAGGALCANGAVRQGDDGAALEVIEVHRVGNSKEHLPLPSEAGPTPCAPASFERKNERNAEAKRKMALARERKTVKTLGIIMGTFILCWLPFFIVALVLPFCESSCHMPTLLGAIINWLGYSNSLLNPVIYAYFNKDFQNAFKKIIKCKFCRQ

Row | SMILES | Ki
41 | Fc1cccc(Oc2cccc(Cl)c2Cl)c1OC1CNC1 | 16 nM
42 | Fc1ccccc1Oc1ccccc1OC1CCNCC1 | 693 nM
43 | Cc1cccc(Cl)c1Oc1cccc(F)c1OC1CNC1 | 16 nM
44 | Fc1cccc(Oc2c(Cl)cccc2Cl)c1OC1CNC1 | 6 nM
45 | Fc1cccc(Oc2ccccc2Cl)c1OC1CNC1 | 14 nM
46 | Cc1cccc(F)c1Oc1cccc(F)c1OC1CNC1 | 3 nM

Continued, values first:

Row | Ki | SMILES
47 | 4 nM | Cc1cccc(F)c1Oc1cccc(F)c1OC1CCNCC1
48 | 1 nM | Fc1cccc(Cl)c1Oc1cccc(F)c1OC1CNC1
49 | 4 nM | Cc1cccc(F)c1Oc1cccc(F)c1OC1CCNC1 (centres undefined)
50 | 8 nM | Fc1cccc(Cl)c1Oc1cccc(F)c1OC1CCNCC1

molecular target: Sodium-dependent serotonin transporter (Homo sapiens, UniProt P31645); assay: Displacement of [3H]citalopram from human SERT by scintillation proximity assay; conditions: not given; how it was run: as §2
Sequence (P31645 whole entry): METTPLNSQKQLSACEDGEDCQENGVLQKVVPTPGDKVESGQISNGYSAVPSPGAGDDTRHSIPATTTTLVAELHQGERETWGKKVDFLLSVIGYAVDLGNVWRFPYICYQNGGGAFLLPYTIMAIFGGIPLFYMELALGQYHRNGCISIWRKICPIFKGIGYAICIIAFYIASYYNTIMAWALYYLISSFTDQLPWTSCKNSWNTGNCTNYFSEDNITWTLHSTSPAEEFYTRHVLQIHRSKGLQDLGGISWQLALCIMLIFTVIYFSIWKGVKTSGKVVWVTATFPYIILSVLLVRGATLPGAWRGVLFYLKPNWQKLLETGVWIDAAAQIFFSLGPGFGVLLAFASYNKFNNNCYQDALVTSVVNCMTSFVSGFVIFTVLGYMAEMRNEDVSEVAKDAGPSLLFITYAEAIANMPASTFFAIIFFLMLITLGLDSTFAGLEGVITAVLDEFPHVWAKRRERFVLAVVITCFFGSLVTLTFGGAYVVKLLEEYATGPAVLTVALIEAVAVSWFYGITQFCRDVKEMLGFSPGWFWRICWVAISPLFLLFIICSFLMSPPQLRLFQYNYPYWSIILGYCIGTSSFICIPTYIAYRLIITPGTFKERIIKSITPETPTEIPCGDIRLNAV

Row | SMILES | Ki
51 | Fc1cccc(Oc2cccc(Cl)c2Cl)c1OC1CNC1 | 94 nM
52 | Fc1ccccc1Oc1ccccc1OC1CCNCC1 | > 4710 nM
53 | Cc1cccc(Cl)c1Oc1cccc(F)c1OC1CNC1 | > 4610 nM
54 | Fc1cccc(Oc2c(Cl)cccc2Cl)c1OC1CNC1 | > 4620 nM
55 | Fc1cccc(Oc2ccccc2Cl)c1OC1CNC1 | 1710 nM
56 | Cc1cccc(F)c1Oc1cccc(F)c1OC1CNC1 | 1160 nM

The next lines start with the values.

Row | Ki | SMILES
57 | > 4530 nM | Fc1cccc(Cl)c1Oc1cccc(F)c1O[C@@H]1CCNC1
58 | > 4900 nM | Fc1cccc(Cl)c1Oc1cccc(F)c1OC1CCNC1 (centres undefined)
59 | 3250 nM | Cc1cccc(F)c1Oc1cccc(F)c1OC1CCNCC1
60 | > 4900 nM | Fc1cccc(Cl)c1Oc1cccc(F)c1OC1CNC1
61 | > 4690 nM | Cc1cccc(F)c1Oc1cccc(F)c1OC1CCNC1 (centres undefined)
62 | 2040 nM | Fc1cccc(Cl)c1Oc1cccc(F)c1OC1CCNCC1

system: not listed separately; assay: Cmax in dog at 5 mg/kg, po after 1 hr; assay type: ADME, organism-based, Canis lupus familiaris; parameters: dose 5 mg/kg, route oral; conditions: in vivo

Row | Cmax | SMILES
63 | 146 ng/mL | Fc1cccc(Cl)c1Oc1cccc(F)c1O[C@@H]1CCNC1
64 | 919 ng/mL | Fc1cccc(Cl)c1Oc1cccc(F)c1OC1CNC1
65 | 525 ng/mL | Cc1cccc(F)c1Oc1cccc(F)c1OC1CNC1

system: not listed separately; assay: Half life in dog at 5 mg/kg, po; assay type: ADME, organism-based, Canis lupus familiaris; parameters: dose 5 mg/kg, route oral; conditions: in vivo

Row | half-life | SMILES
66 | 1.85 h | Fc1cccc(Cl)c1Oc1cccc(F)c1O[C@@H]1CCNC1
67 | 2.35 h | Fc1cccc(Cl)c1Oc1cccc(F)c1OC1CNC1
68 | 3.01 h | Cc1cccc(F)c1Oc1cccc(F)c1OC1CNC1

molecular target: T2, 5-hydroxytryptamine receptor 1A; assay: Agonist activity at 5HT1A receptor by GTPgammaS binding assay; assay type: functional; conditions: not given

Row | EC50 | SMILES
69 | 197 nM | Fc1cccc(Cl)c1Oc1cccc(F)c1OC1CNC1
70 | 225 nM | Cc1cccc(F)c1Oc1cccc(F)c1OC1CNC1

system: not listed separately; assay: AUC ( 0 to 24 hrs) in dog at 5 mg/kg, po after 1 hr; assay type: ADME, organism-based, Canis lupus familiaris; parameters: time < 24 hr, dose 5 mg/kg, route oral; conditions: plasma

Row | AUC(0-t) at 24 h | SMILES
71 | 560 ng·h/mL | Fc1cccc(Cl)c1Oc1cccc(F)c1O[C@@H]1CCNC1
72 | 3480 ng·h/mL | Fc1cccc(Cl)c1Oc1cccc(F)c1OC1CNC1
73 | 2800 ng·h/mL | Cc1cccc(F)c1Oc1cccc(F)c1OC1CNC1

system: Rattus norvegicus; assay: In vivo NET occupancy in sc dosed rat brain; assay type: functional; conditions: read-out: ID50 (the source's name); how it was run: as §1

Row | SMILES | ED50
74 | Fc1cccc(Cl)c1Oc1cccc(F)c1OC1CNC1 | 1.2 mg/kg

From ChEMBL document CHEMBL1641456, “Design, synthesis, and pharmacological evaluation of azetedine and pyrrolidine derivatives as dual norepinephrine reuptake inhibitors and 5-HT(1A) partial agonists” (Bioorg Med Chem Lett, 2011)
